Where “and” joins values, the source holds several entries; their conditions need not be identical. Equal entries are not always repeated.
Tests used:
Canis familiaris [1] = assay: Conduction time was determined by intraduodenal administration of 10 mg/kg (low dose) of compound in anesthetized dogs. Value was reported for experiment 2; format: functional, Canis lupus familiaris
How it was run: (§1)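 Anesthetized dogs; compound given intraduodenally, generally as two doses, the second a cumulative (high) dose. LV functional refractory period and conduction time measured 15, 30 and 45 min after dosing; heart rate and blood pressure measured during nonpacing intervals. Values are % change from control, given per individual animal. Active if FRP or CT prolonged by ≥12%.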

Canis familiaris [2] = species: Canis familiaris; assay: In vitro electrophysiological evaluation in canine cardiac Purkinje fibres reported as percent change Vmax at 10 uM at concentration range of 1-100 uM; format: functional; conditions: Canis lupus familiaris, Purkinje fiber
How it was run: (§2)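 Canine cardiac Purkinje fibres, intracellular microelectrode recording, paced at a basic cycle length of 1 s. APD95 and Vmax read simultaneously. Compound: 10 mM stock in deionized water, diluted into Tyrode's solution, tested over the stated concentration range. Each fibre used once as its own control. Result is % change from control, given at 10 µM or as the maximum with its concentration. M = <10% decrease or an increase in Vmax.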

Canis familiaris [3] = species: Canis familiaris; assay: (§3) In vitro electrophysiological activity in canine cardiac occurred is 10 uM.; format: functional, Canis lupus familiaris, Heart
Canis familiaris [4] = species: Canis familiaris; assay: (§4) In vitro electrophysiological evaluation in canine cardiac occurred is 100 uM.; format: functional; conditions: Canis lupus familiaris; Heart
Canis familiaris [5] = species: Canis familiaris; assay: as §4; format: functional; conditions: Canis lupus familiaris; Heart
Canis familiaris [6] = assay: Left ventricular refractory period was determined by intravenous administration of two dosages (high/low) of 3 mg/kg of compound in anesthetized dogs. Value was reported for experiment 1; format: functional, Canis lupus familiaris, Cardiac ventricle
Canis familiaris [7] = species: Canis familiaris; assay: In vitro electrophysiological evaluation in canine cardiac Purkinje fibres reported as % change for action potential duration at a concentration of 10 uM; format: functional, Canis lupus familiaris, Purkinje fiber; how it was run: as §2
Canis familiaris [8] = species: Canis familiaris; assay: In vitro electrophysiological activity in canine cardiac occurred is 100 uM.; format: functional, Canis lupus familiaris, Heart
Canis familiaris [9] = species: Canis familiaris; assay: In vitro electrophysiological evaluation in canine cardiac Purkinje fibres reported as % change for action potential duration at 10 uM at 1-100 uM concentration range; format: functional, Canis lupus familiaris, Purkinje fiber; how it was run: as §2
Canis familiaris [10] = species: Canis familiaris; assay: In vitro electrophysiological evaluation in canine cardiac Purkinje fibres reported as maximum percent change Vmax concentration range of 0.1-10 uM; Minimal (<10% decrease or increase in Vmax).; format: functional; conditions: Canis lupus familiaris; Purkinje fiber; how it was run: as §2
Canis familiaris [11] = species: Canis familiaris; assay: In vitro electrophysiological evaluation in canine cardiac ventricular muscle reported as maximum % change for conduction time(CT) at 0.1-10 uM concentration range; concentration at which it occurred is 0.1 uM.; format: functional, Canis lupus familiaris, Muscle tissue
How it was run: (§5)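 Canine right ventricle and papillary muscle strips in oxygenated Tyrode's solution, fitted with stimulating and recording electrodes. The extra-stimulus conduction-interval method was adapted for in vitro use. FRP and CT were read from a conduction-interval curve before and after various compound concentrations, and expressed as percent change from control. Compounds were taken from 10 mM deionized-water stock into Tyrode's. Each strip was used once as its own control.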

Canis familiaris [12] = assay: Left ventricular refractory period was determined by intravenous administration of two dosages (high/low) of 3 mg/kg of compound in anesthetized dogs. Value was reported for experiment 2; format: functional, Canis lupus familiaris, Cardiac ventricle
Canis familiaris [13] = species: Canis familiaris; assay: (§6) In vitro electrophysiological activity in canine cardiac occurred is 1 uM.; format: functional, Canis lupus familiaris, Heart
Canis familiaris [14] = assay: Heart rate was determined by intraduodenal administration of two dosages of 30 mg/kg of compound in anesthetized dogs. Value was reported for experiment 2; format: functional, Canis lupus familiaris; how it was run: as §1
Canis familiaris [15] = species: Canis familiaris; assay: as §6; format: functional, Canis lupus familiaris, Heart; remark: listed apart in the source
Canis familiaris [16] = species: Canis familiaris; assay: as §4; format: functional; conditions: Canis lupus familiaris; Heart; remark: listed apart in the source
Canis familiaris [17] = species: Canis familiaris; assay: In vitro electrophysiological evaluation in canine cardiac Purkinje fibres reported as percent change Vmax at 10 uM at concentration range of 0.1-100 uM; Minimal (<10% decrease or increase in Vmax).; format: functional, organism-based; conditions: Canis lupus familiaris, Purkinje fiber; how it was run: as §2
Canis familiaris [18] = assay: Heart rate was determined by intraduodenal administration of two dosages of 10 mg/kg of compound in anesthetized dogs. Value was reported for experiment 1; format: functional, Canis lupus familiaris; how it was run: as §1
Canis familiaris [19] = assay: Conduction time was determined by intraduodenal administration of 10 mg/kg (low dose) of compound in anesthetized dogs. Value was reported for experiment 1; format: functional, Canis lupus familiaris; how it was run: as §1
Canis familiaris [20] = assay: Heart rate was determined by intraduodenal administration of two dosages of 30 mg/kg of compound in anesthetized dogs. Value was reported for experiment 1; format: functional, Canis lupus familiaris; how it was run: as §1
Canis familiaris [21] = assay: Left ventricular refractory period was determined by intraduodenal administration of 30 mg/kg (high dose) of compound in anesthetized dogs. Value was reported for experiment 1; format: functional, Canis lupus familiaris, Cardiac ventricle
How it was run: (§7)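 Anesthetized dogs received two intraduodenal doses, the second cumulative (low dose/high dose). Left ventricular FRP and CT were measured 15, 30 and 45 min after dosing. Heart rate and mean blood pressure were taken during nonpacing intervals. Values are percent change from control. The vehicle was 5% dextrose in water/tragacanth. Activity was defined as ≥12% prolongation of FRP or CT.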

Canis familiaris [22] = assay: Mean arterial blood pressure was determined by intraduodenal administration of two dosages of 30 mg/kg of compound in anesthetized dogs. Value was reported for experiment 1; format: functional, Canis lupus familiaris; how it was run: as §7
Canis familiaris [23] = assay: Conduction time was determined by intraduodenal administration of 30 mg/kg (high dose) of compound in anesthetized dogs. Value was reported for experiment 1; format: functional, Canis lupus familiaris; how it was run: as §1
Canis familiaris [24] = species: Canis familiaris; assay: In vitro electrophysiological evaluation in canine cardiac ventricular muscle reported as % change for the functional refractory period (FRP) at 10 uM at concentration range of 0.1-10 uM; parameters: species or system Canis lupus familiaris, Muscle tissue; how it was run: as §5
Canis familiaris [25] = species: Canis familiaris; assay: as §6; format: functional, Canis lupus familiaris, Heart; remark: listed apart in the source
Canis familiaris [26] = assay: Mean arterial blood pressure was determined by intraduodenal administration of two dosages of 10 mg/kg of compound in anesthetized dogs. Value was reported for experiment 1; format: functional, Canis lupus familiaris; how it was run: as §7
Canis familiaris [27] = species: Canis familiaris; assay: In vitro electrophysiological evaluation in canine cardiac ventricular muscle reported as maximum % change for functional refractory period (FRP) at 0.1-10 uM concentration range; concentration at which it occurred is 10 uM.; parameters: species or system Canis lupus familiaris, Muscle tissue; how it was run: as §5
Canis familiaris [28] = assay: Mean arterial blood pressure was determined by intraduodenal administration of two dosages of 30 mg/kg of compound in anesthetized dogs. Value was reported for experiment 2; format: functional, Canis lupus familiaris; how it was run: as §7
Canis familiaris [29] = species: Canis familiaris; assay: In vitro electrophysiological evaluation in canine cardiac Purkinje fibres reported as percent change Vmax at 10 uM at concentration range of 0.1-100 uM; format: functional; conditions: Canis lupus familiaris, Purkinje fiber; how it was run: as §2
Canis familiaris [30] = assay: Conduction time was determined by intraduodenal administration of 30 mg/kg (high dose) of compound in anesthetized dogs. Value was reported for experiment 2; format: functional, Canis lupus familiaris; how it was run: as §1
Canis familiaris [31] = species: Canis familiaris; assay: In vitro electrophysiological evaluation in canine cardiac Purkinje fibres reported as percent change Vmax at 10 uM at concentration range of 0.1-10 uM; Minimal (<10% decrease or increase in Vmax).; format: functional; conditions: Canis lupus familiaris, Purkinje fiber; how it was run: as §2
Canis familiaris [32] = assay: Heart rate was determined by intraduodenal administration of two dosages of 10 mg/kg of compound in anesthetized dogs. Value was reported for experiment 2; format: functional, Canis lupus familiaris; how it was run: as §1
Canis familiaris [33] = assay: Mean arterial blood pressure was determined by intraduodenal administration of two dosages of 10 mg/kg of compound in anesthetized dogs. Value was reported for experiment 2; format: functional, Canis lupus familiaris; how it was run: as §7
Canis familiaris [34] = assay: Left ventricular refractory period was determined by intraduodenal administration of 30 mg/kg (high dose) of compound in anesthetized dogs. Value was reported for experiment 2; format: functional, Canis lupus familiaris, Cardiac ventricle; how it was run: as §7
Canis familiaris [35] = species: Canis familiaris; assay: In vitro electrophysiological evaluation in canine cardiac ventricular muscle reported as % change for conduction time(CT) at 0.1-10 uM concentration range; Minimal (<10% decrease or increase inCT).; format: functional, Canis lupus familiaris, Muscle tissue
Canis familiaris [36] = assay: Left ventricular refractory period was determined by intraduodenal administration of 10 mg/kg (low dose) of compound in anesthetized dogs. Value was reported for experiment 1; format: functional, Canis lupus familiaris, Cardiac ventricle; conditions: 10 mg/kg; how it was run: as §7
Canis familiaris [37] = species: Canis familiaris; assay: as §4; format: functional; conditions: Canis lupus familiaris; Heart; remark: listed apart in the source
Canis familiaris [38] = species: Canis familiaris; assay: as §3; format: functional, Canis lupus familiaris, Heart; remark: listed apart in the source

`OC1C2CCN(CC2)C1CCCc1ccc(Cl)cc1` (stereo not drawn) showed a CT (Canis familiaris [1]) of 4%, a Vmax (Canis familiaris [2]) of -13% and an APD95 (Canis familiaris [3]) of 13%. For the same compound, the Vmax (Canis familiaris [4]) was -48%, the Vmax (Canis familiaris [5]) was 100% and the FRP (Canis familiaris [6]) was 12%. For the same compound, the APD95 (Canis familiaris [7]) was 12%, the APD95 (Canis familiaris [8]) was -24% and -7% and the APD95 (Canis familiaris [9]) was 13%. The Vmax (Canis familiaris [10]) was under 10%, the CT (Canis familiaris [11]) was 11% and the FRP (Canis familiaris [12]) was 8%. The APD95 (Canis familiaris [13]) was 41%, the HR (Canis familiaris [14]) was -9% and the APD95 (Canis familiaris [15]) was 25% and 15%. The Vmax (Canis familiaris [16]) was 100%, the Vmax (Canis familiaris [17]) was under 10% and the HR (Canis familiaris [18]) was -6%. For the same compound, the CT (Canis familiaris [19]) was 5%, the HR (Canis familiaris [20]) was -14% and the “LV FRP” value (Canis familiaris [21]) was 3%. The Mean blood pressure (Canis familiaris [22]) was 14%, the CT (Canis familiaris [23]) was 7% and the FRP (Canis familiaris [24]) was 21%. The APD95 (Canis familiaris [25]) was 30%, the Mean blood pressure (Canis familiaris [26]) was 14% and the FRP (Canis familiaris [27]) was 21%. The Mean blood pressure (Canis familiaris [28]) was -3%, the Vmax (Canis familiaris [29]) was -24% and -20% and the CT (Canis familiaris [30]) was 8%. It also gave a Vmax (Canis familiaris [31]) of under 10%, an HR (Canis familiaris [32]) of -7% and a Mean blood pressure (Canis familiaris [33]) of 0%. The “LV FRP” value (Canis familiaris [34]) was 9%, the CT (Canis familiaris [35]) was under 10% and the “LV FRP” value (Canis familiaris [36]) was 4% and 7%. The Vmax (Canis familiaris [37]) was 100% and the APD95 (Canis familiaris [38]) was 14% and 40%.
